The nature of the assay: inhibitors of GR-EGFP nuclear translocation, primary screen, dynein cargo transport inhibitor project, imaging, high-content, 3617.4 mouse cells (AID 1381). The conditions noted are these: stimulated with dexamethasone, 1 µM. The essentials: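 Also added: dexamethasone, 1.0 µM final. Medium: tet-free, stripped-serum medium. Detection: fixed, Hoechst-stained cells imaged at 10x for EGFP. Read-out: nuclear-to-cytoplasmic GR-EGFP distribution per well. Times: induction 48 h, compound 1 h, agonist 30 min.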

Where [1] appears, read: measured here: cell count per field, at 20 µM.
Where [2] appears, read: measured here: cytoplasmic GR-EGFP intensity, at 20 µM, stronger effect = higher value.
Where [3] appears, read: measured here: nuclear GR-EGFP intensity, at 20 µM, stronger effect = lower value.
The mark [4] stands for this setting: measured here: cell count per field, at 50 µM.
Setting [5] is: measured here: cytoplasmic GR-EGFP intensity, at 50 µM, stronger effect = higher value.
Where [6] appears, read: measured here: nuclear GR-EGFP intensity, at 50 µM, stronger effect = lower value.

Hit rate of the full screen: of about 220,000 compounds, about 1,000 (0.45%) were called active.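 How the source made its calls: active means plate z-score of nuclear minus cytoplasmic receptor signal below a set negative limit, without overly bright fluorescence or cell loss (cut at about -3.5 in these data, passing the limit was not always enough); inactive means the rest, inconclusive results apart.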 What follows is part of a selection rich in actives, with near analogues and random picks from the rest.

Turning to `CC(c1ccccc1)(c1ccccc1)c1ccncc1`, the z-score was -0.152 (inactive) (at 20 µM, stronger effect = lower value); -0.267 under setting [1]; -0.379 under setting [2]; -0.628 under setting [3].

Consider `CCC(C)n1c(O)c(/C=N/Nc2nc3c(c(=O)n(C)c(=O)n3C)n2C)c(=O)[nH]c1=S` (stereo not given), for which the z-score runs as follows: (at 20 µM, stronger effect = lower value) -0.95 (inactive); under setting [1], 0.937; under setting [2], -0.21; under setting [3], -0.129.

For the compound `Cc1cccc(N2C(=O)NC(=O)/C(=C\c3cnn(-c4ccccc4)c3)C2=O)c1`, the z-score reads like this: (at 20 µM, stronger effect = lower value) 0.124 (inactive); under setting [1], -0.649; under setting [2], -0.166; under setting [3], 0.444.

For `COc1cccc(N2C(=O)NC(=O)/C(=C\c3ccc([N+](=O)[O-])s3)C2=O)c1`, the z-score is, setting by setting: (at 20 µM, stronger effect = lower value) -6.53 (active); under setting [1], -0.425; under setting [2], 2.64; under setting [3], -2.61.

Regarding `CN(C)CC1Oc2ccccc2OC1(O)c1ccccc1` (stereo not given), the z-score by setting is: (at 20 µM, stronger effect = lower value) -6.23 (active); under setting [1], 1.09; under setting [2], 1.79; under setting [3], -2.55.

With `Cc1c(C(=O)O)cccc1-n1c(C)cc(/C=C2\C(=O)NC(=O)N(c3ccc4c(c3)OCO4)C2=O)c1C`, the z-score was -0.66 (inactive) (at 20 µM, stronger effect = lower value); 0.519 under setting [1]; -0.101 under setting [2]; -0.113 under setting [3].

As for `OC1/C(=C/c2ccc(C(F)(F)F)cc2)N2CCC1CC2` (stereo not given), the z-score is -1.47 (inactive) (at 20 µM, stronger effect = lower value); 0.879 under setting [1]; -0.265 under setting [2]; -0.69 under setting [3].

As for `Cc1cc(C=C2C(=O)NC(=O)NC2=O)c(C)n1-c1ccncc1`, the z-score is 1.16 (inactive) (at 20 µM, stronger effect = lower value); -1.04 under setting [1]; -0.229 under setting [2]; 0.621 under setting [3].

As to `CCN(CC)C(=O)c1ccc(NC(=O)c2cc(-n3cnnc3)ccc2Cl)cc1`, the z-score (at 50 µM, stronger effect = lower value) was 1.07 (inactive); the z-score under setting [4] was determined as -0.204; the z-score under setting [5] was -0.239; the z-score under setting [6] was 0.487.

For the compound `O=C1NC(=O)N(c2ccc(F)cc2)C(=O)/C1=C/c1ccc2c(c1)CCCN2Cc1ccccc1`, the z-score (at 20 µM, stronger effect = lower value) is -0.735 (inactive); the z-score under setting [1] is -0.42; the z-score under setting [2] was 4.11; the z-score under setting [3] was 0.344.

On to `c1cc2c(cc1CCNC1CCCCCC1)OCO2`, for which the z-score is 1.01 (inactive) (at 50 µM, stronger effect = lower value); 0.684 under setting [4]; -0.246 under setting [5]; 0.379 under setting [6].

For the compound `O=C1NC(=O)N(c2ccccc2)C(=O)/C1=C/c1ccc([N+](=O)[O-])s1`, the z-score reads like this: (at 20 µM, stronger effect = lower value) -5.82 (active); under setting [1], 0.268; under setting [2], 2.42; under setting [3], -2.58.

Consider `Cc1ccccc1N1C(=O)NC(=O)/C(=C\c2cc(C)n(C)c2C)C1=O`, for which the z-score by setting is: (at 20 µM, stronger effect = lower value) -0.127 (inactive); under setting [1], 0.901; under setting [2], -0.306; under setting [3], -0.135.

On to `CCCC[N+]1(C)C2CC(OC(=O)C(CO)c3ccccc3)CC1C1OC12` (stereo not given), for which the z-score runs as follows: (at 20 µM, stronger effect = lower value) -0.526 (inactive); under setting [1], 0.258; under setting [2], -0.759; under setting [3], 0.0484.

Regarding `COc1ccc(NC(=O)c2cn(CCC#N)nc2-c2ccc([N+](=O)[O-])cc2)cc1`, the z-score (at 20 µM, stronger effect = lower value) is -0.74 (inactive); the z-score under setting [1] worked out at 0.149; the z-score under setting [2] was -0.33; the z-score under setting [3] is -0.871.

The values are drawn from PubChem BioAssay AID1381 (University of Pittsburgh Molecular Library Screening Center, 2008).
